The source made the active and inactive calls. The rule behind the calls is not given here.
Key:
[1] = molecular target: T1, Lipopolysaccharide heptosyltransferase 1 (Escherichia coli (strain K12)) (UniProt P24173); experiment: Substrate activity at Escherichia coli Heptosyltransferase I assessed as ADP release at 100 uM using phospho(enol)pyruvate and NADH by pyruvate kinase and LDH based ADP/NADH coupling assay
T1 sequence (whole entry): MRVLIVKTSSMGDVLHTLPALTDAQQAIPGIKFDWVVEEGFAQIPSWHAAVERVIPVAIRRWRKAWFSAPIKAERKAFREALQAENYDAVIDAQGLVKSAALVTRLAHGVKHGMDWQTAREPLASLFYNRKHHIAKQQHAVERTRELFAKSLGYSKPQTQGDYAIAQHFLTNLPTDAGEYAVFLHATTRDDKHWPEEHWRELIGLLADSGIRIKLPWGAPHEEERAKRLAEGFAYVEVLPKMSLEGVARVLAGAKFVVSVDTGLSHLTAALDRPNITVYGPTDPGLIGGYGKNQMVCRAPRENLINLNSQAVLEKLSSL
How it was run: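 Screening for acceptor-substrate (nucleophile) use by HepI. Each compound replaces the normal Kdo2-Lipid A-type acceptor. ADP-heptose is the heptose donor. Free glucose and galactose and their α- and β-methyl glycosides were screened the same way before the synthesized compounds.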

[2] = molecular target: T1, Lipopolysaccharide heptosyltransferase 1 (Escherichia coli (strain K12)); experiment: Inhibition of Escherichia coli Heptosyltransferase I assessed as reduction in ADP release at 1 mM using ODLA and ADP-heptose substrates in presence of phospho(enol)pyruvate and NADH by pyruvate kinase and LDH based ADP/NADH coupling assay
[3] = molecular target: T2, Lipopolysaccharide heptosyltransferase 1 (Escherichia coli (strain K12), UniProt P24173); experiment: Inhibition of Escherichia coli Heptosyltransferase I assessed as reduction in ADP release using ODLA and ADP-heptose substrates in presence of phospho(enol)pyruvate and NADH by pyruvate kinase and LDH based ADP/NADH coupling assay
T2 sequence (P24173 whole entry): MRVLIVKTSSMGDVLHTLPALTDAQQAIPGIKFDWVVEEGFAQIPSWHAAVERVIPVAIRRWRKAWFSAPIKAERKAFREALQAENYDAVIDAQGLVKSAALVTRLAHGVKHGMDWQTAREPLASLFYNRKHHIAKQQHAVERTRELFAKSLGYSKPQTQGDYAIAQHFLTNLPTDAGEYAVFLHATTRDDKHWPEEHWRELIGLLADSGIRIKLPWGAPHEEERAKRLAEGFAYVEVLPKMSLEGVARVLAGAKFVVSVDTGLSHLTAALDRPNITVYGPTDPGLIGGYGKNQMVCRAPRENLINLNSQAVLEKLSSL

[4] = compound: CCCC/C=C/CO[C@@H]1O[C@H](CO)[C@@H](O)[C@H](O)[C@H]1O; experiment: (§1) Noncompetitive inhibition of Escherichia coli Heptosyltransferase I assessed as reduction in ADP release by measuring ODLA Kcat at 10 uM using ODLA and ADP-heptose substrates in presence of phospho(enol)pyruvate and NADH by pyruvate kinase and LDH dependent ADP/NADH coupling assay based Lineweaver-Burk plot
[5] = compound: CCCC/C=C/CO[C@@H]1O[C@H](CO)[C@@H](O)[C@H](O)[C@H]1O; experiment: as §1, with “1000” for “10”
[6] = compound: CCCC/C=C/CO[C@@H]1O[C@H](CO)[C@@H](O)[C@H](O)[C@H]1O; experiment: as §1, with “Km” for “Kcat”, “1000” for “10”
[7] = compound: CCCC/C=C/CO[C@@H]1O[C@H](CO)[C@@H](O)[C@H](O)[C@H]1O; experiment: as §1, with “Noncompetitive mixed type” for “Noncompetitive”, “measuring ADP-heptose” for “measuring ODLA”, “at 100” for “at 10”
[8] = compound: CCCC/C=C/CO[C@@H]1O[C@H](CO)[C@@H](O)[C@H](O)[C@H]1O; experiment: as §1, with “100” for “10”
[9] = compound: CCCC/C=C/CO[C@@H]1O[C@H](CO)[C@@H](O)[C@H](O)[C@H]1O; experiment: as §1, with “Noncompetitive mixed type” for “Noncompetitive”, “measuring ADP-heptose” for “measuring ODLA”, “at 1000” for “at 10”
[10] = compound: CCCC/C=C/CO[C@@H]1O[C@H](CO)[C@@H](O)[C@H](O)[C@H]1O; experiment: as §1, with “Noncompetitive mixed type” for “Noncompetitive”, “ADP-heptose Km” for “ODLA Kcat”, “1000” for “10”
[11] = compound: CCCC/C=C/CO[C@@H]1O[C@H](CO)[C@@H](O)[C@H](O)[C@H]1O; experiment: as §1, with “Noncompetitive mixed type” for “Noncompetitive”, “ADP-heptose Km” for “ODLA Kcat”
[12] = compound: CCCC/C=C/CO[C@@H]1O[C@H](CO)[C@@H](O)[C@H](O)[C@H]1O; experiment: as §1, with “Noncompetitive mixed type” for “Noncompetitive”, “measuring ADP-heptose” for “measuring ODLA”
[13] = compound: CCCC/C=C/CO[C@@H]1O[C@H](CO)[C@@H](O)[C@H](O)[C@H]1O; experiment: as §1, with “Km” for “Kcat”
[14] = compound: CCCC/C=C/CO[C@@H]1O[C@H](CO)[C@@H](O)[C@H](O)[C@H]1O; experiment: as §1, with “Noncompetitive mixed type” for “Noncompetitive”, “ADP-heptose Km” for “ODLA Kcat”, “100” for “10”
[15] = compound: CCCC/C=C/CO[C@@H]1O[C@H](CO)[C@@H](O)[C@H](O)[C@H]1O; experiment: as §1, with “Km” for “Kcat”, “100” for “10”

## CO[C@@H]1O[C@H](CO)[C@H](O)[C@H](O)[C@H]1O
[1]
  Activity: inactive
[2]
  inhibition: 7%

## CCCCC/C=C/CO[C@@H]1O[C@H](CO)[C@H](O)[C@H](O)[C@H]1O
[1]
  Activity: inactive
[2]
  inhibition: 7.8%

## CCCCCC/C=C/CO[C@H]1O[C@H](CO)[C@H](O)[C@H](O)[C@H]1O
[1]
  Activity: inactive
[2]
  inhibition: 8.8%

## C=CCO[C@@H]1O[C@H](CO)[C@@H](O)[C@H](O)[C@H]1O
[1]
  Activity: inactive
[3]
  Ki: 650 µM
[2]
  inhibition: 19.6%

## C=CCO[C@@H]1O[C@H](CO)[C@H](O)[C@H](O)[C@H]1O
[1]
  Activity: inactive
[2]
  inhibition: 10%

## CCCCCCCC/C=C/CO[C@H]1O[C@H](CO)[C@@H](O)[C@H](O)[C@H]1O
[1]
  Activity: inactive
[2]
  inhibition: inactive

## CO[C@H]1O[C@H](CO)[C@H](O)[C@H](O)[C@H]1O
[1]
  Activity: inactive
[2]
  inhibition: 8.8%

## CCCCC/C=C/CO[C@@H]1O[C@H](CO)[C@@H](O)[C@H](O)[C@H]1O
[1]
  Activity: inactive
[2]
  inhibition: 11.9%

## CCCCCCCC/C=C/CO[C@H]1O[C@H](CO)[C@H](O)[C@H](O)[C@H]1O
[1]
  Activity: inactive
[2]
  inhibition: inactive

## CCCCCCCC/C=C/CO[C@@H]1O[C@H](CO)[C@@H](O)[C@H](O)[C@H]1O
[1]
  Activity: inactive
[3]
  Ki: 520 µM
[2]
  inhibition: 23.4%

## CO[C@H]1O[C@H](CO)[C@@H](O)[C@H](O)[C@H]1O
[1]
  Activity: inactive
[3]
  Ki: 370 µM
[2]
  inhibition: 27.8%

## CCCCCC/C=C/CO[C@@H]1O[C@H](CO)[C@@H](O)[C@H](O)[C@H]1O
[1]
  Activity: inactive
[2]
  inhibition: 4.2%

## CCCCCCCC/C=C/CO[C@@H]1O[C@H](CO)[C@H](O)[C@H](O)[C@H]1O
[1]
  Activity: inactive
[2]
  inhibition: 5%

## CCCC/C=C/CO[C@@H]1O[C@H](CO)[C@@H](O)[C@H](O)[C@H]1O
[1]
  Activity: inactive
[3]
  Ki: 340 µM
[2]
  inhibition: 29.7%

## O=C[C@H](O)[C@@H](O)[C@@H](O)[C@H](O)CO [GALACTOSE]
[1]
  Activity: inactive
[3]
  Ki: 500 µM
[2]
  inhibition: 28.5%

## CO[C@@H]1O[C@H](CO)[C@@H](O)[C@H](O)[C@H]1O
[1]
  Activity: inactive
[3]
  Ki: 680 µM
[2]
  inhibition: 19.5%

## CCCCCCCCO[C@@H]1O[C@H](CO)[C@@H](O)[C@H](O)[C@H]1O
[1]
  Activity: inactive
[2]
  inhibition: 8.3%

## CCCC/C=C/CO[C@@H]1O[C@H](CO)[C@H](O)[C@H](O)[C@H]1O
[1]
  Activity: inactive
[3]
  Ki: 570 µM
[2]
  inhibition: 22.6%

## OC[C@H]1OC(O)[C@H](O)[C@@H](O)[C@@H]1O (stereo partly specified) [DEXTROSE]
[1]
  Activity: inactive
[3]
  Ki: 280 µM

## CCCCCC/C=C/CO[C@H]1O[C@H](CO)[C@@H](O)[C@H](O)[C@H]1O
[1]
  Activity: inactive
[2]
  inhibition: 16.7%

## CCCCCC/C=C/CO[C@@H]1O[C@H](CO)[C@H](O)[C@H](O)[C@H]1O
[1]
  Activity: inactive
[2]
  inhibition: 6.3%

B1: Lipopolysaccharide heptosyltransferase 1 (Escherichia coli (strain K12)), P24173 (protein)
chain: MRVLIVKTSSMGDVLHTLPALTDAQQAIPGIKFDWVVEEGFAQIPSWHAAVERVIPVAIRRWRKAWFSAPIKAERKAFREALQAENYDAVIDAQGLVKSAALVTRLAHGVKHGMDWQTAREPLASLFYNRKHHIAKQQHAVERTRELFAKSLGYSKPQTQGDYAIAQHFLTNLPTDAGEYAVFLHATTRDDKHWPEEHWRELIGLLADSGIRIKLPWGAPHEEERAKRLAEGFAYVEVLPKMSLEGVARVLAGAKFVVSVDTGLSHLTAALDRPNITVYGPTDPGLIGGYGKNQMVCRAPRENLINLNSQAVLEKLSSL
[4]
  kcat: 1.4 s⁻¹
[5]
  kcat: 0.9 s⁻¹
[6]
  Km: 65 µM
[7]
  kcat: 1.6 s⁻¹
[8]
  kcat: 1.3 s⁻¹
[9]
  kcat: 0.76 s⁻¹
[10]
  Km: 38 µM
[11]
  Km: 277 µM
[12]
  kcat: 2.8 s⁻¹
[13]
  Km: 114 µM
[14]
  Km: 135 µM
[15]
  Km: 108 µM
